Experimental data from article PMC3621710 (Bioconjugate chemistry, 2009).
Square brackets hold non-standard residues; d marks the D form. Ends that are not written are not given here.

Tests used:
[1] = target: MC1 receptor (B16/F1 melanoma cells) (Mus musculus, UniProt Q01727); conditions: read-out: MC1 receptor binding affinity; cited from earlier work
B16/F1 melanoma cells = assay: Clonogenic cytotoxicity; format: cell-based, murine; conditions: 0.1 μM peptide, 3 h incubation at 37 °C, colonies over 6 days
Procedure, shortened: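 B16/F1 cells seeded at 200 cells/well and held overnight at 37 °C. After a wash with RPMI 1640, cells were exposed for 3 h at 37 °C to 0.1 μM test peptide in medium; controls received medium only. After two PBS washes, colonies grew for 6 days with medium changed every other day. Cells were fixed in methanol:glacial acetic acid (3:1) and hematoxylin-stained; colonies >50 cells scored as survivors. Survival normalized to untreated (100%); unpaired Student's t-test.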

Sequence of MC1 receptor (B16/F1 melanoma cells) (Q01727 whole entry): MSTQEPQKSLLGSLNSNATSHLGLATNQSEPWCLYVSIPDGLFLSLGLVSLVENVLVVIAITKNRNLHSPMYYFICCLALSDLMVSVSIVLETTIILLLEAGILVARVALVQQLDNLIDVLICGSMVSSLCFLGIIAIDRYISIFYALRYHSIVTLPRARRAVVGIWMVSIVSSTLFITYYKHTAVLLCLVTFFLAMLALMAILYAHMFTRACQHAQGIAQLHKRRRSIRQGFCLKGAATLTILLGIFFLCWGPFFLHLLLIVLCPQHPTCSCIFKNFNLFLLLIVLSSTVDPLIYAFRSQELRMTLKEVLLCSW

[Cys^3,4,10, D-Phe^7, Arg^11]α-MSH3-13 (CCEH[dF]RWCRPV; not fully specified (C-terminus); ends and bridges not checked) [(Arg^11)CCMSH]
IC50 [1]: 1.7 nM

[Cys^3,4,10, D-Phe^7, Arg^11]α-MSH3-13 [(Arg^11)CCMSH]
decrease in clonogenic survival compared to untreated group (B16/F1 melanoma cells): 11%
